Assay results as given in ChEMBL document CHEMBL4422659, “Discovery of novel 4-phenyl-2-(pyrrolidinyl)nicotinamide derivatives as potent Nav1.1 activators” (Bioorg Med Chem Lett, 2019).
Converted amounts (≈) assume the structure as drawn.

Key:
[1] = target: Sodium channel protein type 1 subunit alpha (Homo sapiens) (UniProt P35498); assay: Activation of human Nav1.1 expressed in T-Rex-CHO cells assessed as change in decay time constant of channel currents at 3 uM at holding potential of -120 mV by automated patch-clamp electrophysiology assay relative to control; format: cell-based
Procedure, shortened: (§1)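 Human Nav1.1 stably expressed in CHO cells; inactivation current decay time constant (tau) measured on IonWorks automated patch platform; tau given as % of control; mean of N=5 unless noted, standard deviation reported.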

[2] = target: Sodium channel protein type 1 subunit alpha (Homo sapiens) (UniProt P35498); assay: Activation of human Nav1.1 expressed in T-Rex-CHO cells assessed as change in decay time constant of channel currents at 1 uM at holding potential of -120 mV by automated patch-clamp electrophysiology assay relative to control; format: cell-based; procedure, shortened: as §1
[3] = target: Sodium channel protein type 1 subunit alpha (Homo sapiens) (UniProt P35498); assay: Activation of human Nav1.1 expressed in T-Rex-CHO cells assessed as change in decay time constant of channel currents at 10 uM at holding potential of -120 mV by automated patch-clamp electrophysiology assay relative to control; format: cell-based; procedure, shortened: as §1
[4] = target: Sodium channel protein type 1 subunit alpha (Homo sapiens) (UniProt P35498); assay: Activation of human Nav1.1 expressed in T-Rex-CHO cells assessed as change in decay time constant of channel currents at 30 uM at holding potential of -120 mV by automated patch-clamp electrophysiology assay relative to control; format: cell-based; procedure, shortened: as §1
[5] = target: Sodium channel protein type 1 subunit alpha (Homo sapiens) (UniProt P35498); assay: Activation of human Nav1.1 expressed in T-Rex-CHO cells assessed as change in decay time constant of channel currents at 1 uM by Q-patch assay relative to control; format: cell-based
Procedure, shortened: (§2)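 Human Nav1.1 in CHO cells, Q-patch automated patch clamp; current decay time constant (tau) and top current ratio expressed as % of control; mean of N=4 unless noted, standard deviation reported.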

[6] = target: Sodium channel protein type 1 subunit alpha (Homo sapiens) (UniProt P35498); assay: Activation of human Nav1.1 expressed in T-Rex-CHO cells assessed as change in decay time constant of channel currents at 3 uM by Q-patch assay relative to control; format: cell-based; procedure, shortened: as §2
[7] = target: Sodium channel protein type 1 subunit alpha (Homo sapiens) (UniProt P35498); assay: Activation of human Nav1.1 expressed in T-Rex-CHO cells assessed as change in decay time constant of channel currents at 10 uM by Q-patch assay relative to control; format: cell-based; procedure, shortened: as §2
[8] = 1-octanol/water partition co-efficient, log D of the compound at pH 7.4 by chromatographic analysis; format: physicochemical
[9] = Aqueous solubility of compound at pH 6.8 by UV absorbance method; format: physicochemical; conditions: buffer
Procedure, shortened: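 Solubility determined at pH 6.8.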

[10] = target: Sodium channel protein type 1 subunit alpha (Homo sapiens) (UniProt P35498); assay: Activation of human Nav1.1 expressed in T-Rex-CHO cells assessed as change in top peak current at 1 uM by Q-patch assay relative to control; format: cell-based; procedure, shortened: as §2
[11] = target: Sodium channel protein type 1 subunit alpha (Homo sapiens) (UniProt P35498); assay: Activation of human Nav1.1 expressed in T-Rex-CHO cells assessed as change in top peak current at 3 uM by Q-patch assay relative to control; format: cell-based; procedure, shortened: as §2
[12] = target: Sodium channel protein type 1 subunit alpha (Homo sapiens) (UniProt P35498); assay: Activation of human Nav1.1 expressed in T-Rex-CHO cells assessed as change in top peak current at 10 uM by Q-patch assay relative to control; format: cell-based; procedure, shortened: as §2

Activity [1] [%]	Activity [2] [%]	Activity [3] [%]	SMILES	also measured
298	114		CC(C)c1ccc(NC(=O)c2c(-c3cc(F)cc(F)c3F)ncnc2N2CC[C@H](F)C2)cn1	
271	111		CC(C)c1ccc(NC(=O)c2c(-c3cccc(F)c3)ncnc2N2CC[C@H](F)C2)cn1	
87	80		CC(C)c1ccc(NC(=O)c2c(-c3ccn(C)n3)ncnc2N2CC[C@H](F)C2)cn1	
99		102	Cc1cc(C)c(NC(=O)c2c(-c3ccc(Cl)cc3)noc2N2CCOCC2)c(C)c1	Activity [4]: 138%; Activity [5]: 113%; Activity [6]: 120%; Activity [7]: 179%; chromatographic logD [8]: 3.43; solubility [9]: 0.9 µg/mL (≈ 2.11 µM); Activity [10]: 92%; Activity [11]: 86%; Activity [12]: 86%
145		162	CC(C)c1ccc(NC(=O)c2c(-c3ccc(Cl)cc3)ncnc2N2CC[C@@H](F)C2)cn1	
313		699	CC(C)c1ccc(NC(=O)c2c(-c3ccc(Cl)cc3)cncc2N2CCOCC2)cn1	
374		767	CC(C)c1ccc(NC(=O)c2c(-c3ccc(Cl)cc3)ccnc2N2CCOCC2)cn1	
140		257	CC(C)c1ccc(NC(=O)c2c(-c3ccc(Cl)cc3)ncnc2N2CCCC2)cn1	
96		74	CCN(CC)c1ncnc(-c2ccc(Cl)cc2)c1C(=O)Nc1ccc(C(C)C)nc1	
258		370	CC(C)c1ccc(NC(=O)c2c(-c3ccc(Cl)cc3)ncnc2N2CCOCC2)cn1	Activity [4]: 555%; Activity [5]: 198%; Activity [6]: 731%; Activity [7]: 774%; chromatographic logD [8]: 2.97; solubility [9]: > 100 µg/mL; Activity [10]: 113%; Activity [11]: 115%; Activity [12]: 131%
97		107	CC(C)c1ccc(NC(=O)c2c(N3CCOCC3)ccnc2-c2ccc(Cl)cc2)cn1	
98	86		CC(C)c1ccc(NC(=O)c2c(-c3ccco3)ncnc2N2CC[C@H](F)C2)cn1	
